Assay results from ChEMBL document CHEMBL6177935, “Design and synthesis of novel multi-target tetrabromophthalimides as CBS and Topo-II inhibitors and DNA intercalators” (RSC Med Chem, 2024).
pIC50: −log10 of the molar value. The source made the active and inactive calls. The rule behind the calls is not given here.

Legend:
Caco-2 = experiment: Growth inhibition of human Caco-2 cells at 100 ug/ml measured after 48 hrs by SRB assay relative to control; assay type: functional; settings: dose 100.0 µg/ml, pooled result: one value given for 15 cell lines, strains, targets or settings
Outline: (§1)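 SRB screen on fifteen human cancer lines. Cells seeded at 3×10^3 per well and left 24 h to attach. A single concentration of 100 µg/mL was tested in triplicate wells for 48 h, with 1% v/v DMSO as vehicle control. Cells fixed in 20% TCA, stained with 0.4% SRB and read at 570 nm. Survival fraction = OD treated/OD control.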

MCF7 = experiment: Growth inhibition of human MCF7 cells at 100 ug/ml measured after 48 hrs by SRB assay relative to control; assay type: functional; settings: dose 100.0 µg/ml, pooled result: one value given for 15 cell lines, strains, targets or settings; outline: as §1
HCT-116 = experiment: Growth inhibition of human HCT-116 cells at 100 ug/ml measured after 48 hrs by SRB assay relative to control; assay type: functional; settings: dose 100.0 µg/ml, pooled result: one value given for 15 cell lines, strains, targets or settings; outline: as §1
A-431 = experiment: Growth inhibition of human A-431 cells at 100 ug/ml measured after 48 hrs by SRB assay relative to control; assay type: functional; settings: dose 100.0 µg/ml, pooled result: one value given for 15 cell lines, strains, targets or settings; outline: as §1
A549 = experiment: Growth inhibition of human A549 cells at 100 ug/ml measured after 48 hrs by SRB assay relative to control; assay type: functional; settings: dose 100.0 µg/ml, pooled result: one value given for 15 cell lines, strains, targets or settings; outline: as §1
HEp-2 = experiment: Growth inhibition of human HEp-2 cells at 100 ug/ml measured after 48 hrs by SRB assay relative to control; assay type: functional; settings: dose 100.0 µg/ml, pooled result: one value given for 15 cell lines, strains, targets or settings; outline: as §1
HNO 97 cell line = experiment: (§2) Growth inhibition of human HNO 97 cells at 100 ug/ml measured after 48 hrs by SRB assay relative to control; assay type: functional; settings: dose 100.0 µg/ml, pooled result: one value given for 15 cell lines, strains, targets or settings; outline: as §1
MDA-MB-468 = experiment: Growth inhibition of human MDA-MB-468 cells at 100 ug/ml measured after 48 hrs by SRB assay relative to control; assay type: functional; settings: dose 100.0 µg/ml, pooled result: one value given for 15 cell lines, strains, targets or settings; outline: as §1
NCI-H1299 = experiment: Growth inhibition of human NCI-H1299 cells at 100 ug/ml measured after 48 hrs by SRB assay relative to control; assay type: functional; settings: dose 100.0 µg/ml, pooled result: one value given for 15 cell lines, strains, targets or settings; outline: as §1
DNA topoisomerase 2-beta [1] = target: T1, DNA topoisomerase 2-beta (Homo sapiens, UniProt Q02880); experiment: Inhibition of human topoisomerase IIB by sandwich ELISA
T1 sequence (Q02880 whole entry): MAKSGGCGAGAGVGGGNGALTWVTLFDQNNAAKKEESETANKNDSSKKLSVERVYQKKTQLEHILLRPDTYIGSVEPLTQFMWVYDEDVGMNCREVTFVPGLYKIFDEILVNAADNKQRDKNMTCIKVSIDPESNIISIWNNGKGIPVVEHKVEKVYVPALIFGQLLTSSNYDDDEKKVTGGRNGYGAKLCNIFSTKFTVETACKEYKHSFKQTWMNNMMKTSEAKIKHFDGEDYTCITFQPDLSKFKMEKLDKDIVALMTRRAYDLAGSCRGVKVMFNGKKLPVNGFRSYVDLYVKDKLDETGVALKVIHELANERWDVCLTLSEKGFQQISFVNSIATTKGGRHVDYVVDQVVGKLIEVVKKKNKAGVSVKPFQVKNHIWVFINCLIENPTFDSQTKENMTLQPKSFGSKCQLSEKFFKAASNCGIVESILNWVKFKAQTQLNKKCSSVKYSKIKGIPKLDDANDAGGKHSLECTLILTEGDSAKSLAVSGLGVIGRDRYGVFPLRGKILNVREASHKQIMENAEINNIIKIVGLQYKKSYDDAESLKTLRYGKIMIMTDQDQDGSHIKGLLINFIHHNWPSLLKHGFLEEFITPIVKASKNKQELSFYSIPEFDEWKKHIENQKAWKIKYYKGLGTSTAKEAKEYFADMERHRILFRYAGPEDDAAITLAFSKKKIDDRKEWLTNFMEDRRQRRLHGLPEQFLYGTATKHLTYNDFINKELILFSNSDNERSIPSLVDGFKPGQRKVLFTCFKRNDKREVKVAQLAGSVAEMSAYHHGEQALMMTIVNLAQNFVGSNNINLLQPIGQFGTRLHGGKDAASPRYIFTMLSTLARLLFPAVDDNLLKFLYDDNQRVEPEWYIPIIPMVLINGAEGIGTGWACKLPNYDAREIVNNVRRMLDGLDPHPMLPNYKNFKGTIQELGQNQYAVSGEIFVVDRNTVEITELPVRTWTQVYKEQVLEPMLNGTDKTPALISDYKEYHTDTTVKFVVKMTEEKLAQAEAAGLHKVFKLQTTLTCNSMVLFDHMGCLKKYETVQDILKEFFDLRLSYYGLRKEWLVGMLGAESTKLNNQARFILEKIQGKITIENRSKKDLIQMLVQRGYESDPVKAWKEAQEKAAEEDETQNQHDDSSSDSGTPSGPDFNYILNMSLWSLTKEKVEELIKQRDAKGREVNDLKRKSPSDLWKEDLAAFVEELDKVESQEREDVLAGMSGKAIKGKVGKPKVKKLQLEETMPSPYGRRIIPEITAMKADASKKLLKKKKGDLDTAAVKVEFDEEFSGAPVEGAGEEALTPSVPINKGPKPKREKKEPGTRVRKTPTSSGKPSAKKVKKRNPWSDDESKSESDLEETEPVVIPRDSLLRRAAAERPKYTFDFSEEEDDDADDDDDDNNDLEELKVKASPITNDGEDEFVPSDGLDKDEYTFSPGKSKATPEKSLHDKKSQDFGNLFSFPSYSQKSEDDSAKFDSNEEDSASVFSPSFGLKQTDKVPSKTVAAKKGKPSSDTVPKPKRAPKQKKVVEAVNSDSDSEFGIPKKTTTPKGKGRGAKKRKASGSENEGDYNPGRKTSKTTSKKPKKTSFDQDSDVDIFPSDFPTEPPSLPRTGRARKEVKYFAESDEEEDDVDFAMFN

FaDu = experiment: Growth inhibition of human FaDu cells at 100 ug/ml measured after 48 hrs by SRB assay relative to control; assay type: functional; settings: dose 100.0 µg/ml, pooled result: one value given for 15 cell lines, strains, targets or settings; outline: as §1
HeLa = experiment: Growth inhibition of human HeLa cells at 100 ug/ml measured after 48 hrs by SRB assay relative to control; assay type: functional; settings: dose 100.0 µg/ml, pooled result: one value given for 15 cell lines, strains, targets or settings; outline: as §1
Tubulin (Homo sapiens) = Tubulin (Homo sapiens) (UniProt P68371+Q9H4B7+P0DPH7+P68366+Q13509+Q71U36+P04350+Q3ZCM7+P07437+P68363+Q9BQE3+Q6PEY2+Q13885+Q9BVA1+Q9BUF5); experiment: (§3) Inhibition of [3H]-colchicine binding to biotinylated-tubulin (unknown origin) measured after 45 mins by scintillation counting analysis; assay type: protein-complex assay
Outline: (§4)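 Scintillation proximity assay run at 37 °C. Incubated 45 min at 37 °C, then the plate was read and percent inhibition calculated from raw counts.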

PC-3 = experiment: Growth inhibition of human PC-3 cells at 100 ug/ml measured after 48 hrs by SRB assay relative to control; assay type: functional; settings: dose 100.0 µg/ml, pooled result: one value given for 15 cell lines, strains, targets or settings; outline: as §1
DNA topoisomerase 2-beta [2] = target: T1, DNA topoisomerase 2-beta; experiment: Inhibition of human topoisomerase IIB-mediated DNA fragmentation
A-375 = experiment: Growth inhibition of human A-375 cells at 100 ug/ml measured after 48 hrs by SRB assay relative to control; assay type: functional; settings: dose 100.0 µg/ml, pooled result: one value given for 15 cell lines, strains, targets or settings; outline: as §1
HepG2 = experiment: Growth inhibition of human HepG2 cells at 100 ug/ml measured after 48 hrs by SRB assay relative to control; assay type: functional; settings: dose 100.0 µg/ml, pooled result: one value given for 15 cell lines, strains, targets or settings; outline: as §1
HN = experiment: Growth inhibition of human HN cells at 100 ug/ml measured after 48 hrs by SRB assay relative to control; assay type: functional; settings: dose 100.0 µg/ml, pooled result: one value given for 15 cell lines, strains, targets or settings; outline: as §1
[3] = as §2; assay type: functional, HNO 97 cell line; settings: HNO 97, 48 h, pooled result: one value given for 15 cell lines, strains, targets or settings, read-out: GI; outline: as §1
Tubulin = experiment: as §3; assay type: protein-complex assay, Homo sapiens; outline: as §4

Row | Structure (SMILES) | growth inhibition (GI) (Caco-2) | growth inhibition (GI) (MCF7) | growth inhibition (GI) (HCT-116) | growth inhibition (GI) (A-431) | growth inhibition (GI) (A549) | growth inhibition (GI) (HEp-2) | growth inhibition (GI) (HNO 97 cell line) | growth inhibition (GI) (MDA-MB-468) | growth inhibition (GI) (NCI-H1299) | inhibition (DNA topoisomerase 2-beta [1]) | growth inhibition (GI) (FaDu) | growth inhibition (GI) (HeLa) | growth inhibition (GI) (PC-3) | inhibition (DNA topoisomerase 2-beta [2]) | growth inhibition (GI) (A-375) | growth inhibition (GI) (HepG2) | growth inhibition (GI) (HN) | further results
1 | O=C1c2c(Br)c(Br)c(Br)c(Br)c2C(=O)N1c1nnc[nH]1 | Active | Active | Active | Active | Active | Active | Active | Active | Active | Active | Active | Active | Active | Active | Active | Active | Active | inhibition (Tubulin (Homo sapiens)): Active; Weak Inhibition Observed
2 | O=C1c2c(Br)c(Br)c(Br)c(Br)c2C(=O)N1c1nnn[nH]1 | Active | Active | Active | Active | Active | Active | Active | Active | Active | Active | Active | Active | Active | Active | Active | Active | Active | inhibition (Tubulin (Homo sapiens)): Active
3 | CC(=O)N(NC(=S)NN1C(=O)c2c(Br)c(Br)c(Br)c(Br)c2C1=O)C(C)=O | Active | Active | Active | Active | Active | Active | Active | Active | Active |  | Active | Active | Active |  | Active | Active | Active | 
4 | COc1cccc2c1C(=O)c1c(O)c3c(c(O)c1C2=O)C[C@@](O)(C(=O)CO)C[C@@H]3O[C@H]1C[C@H](N)[C@H](O)[C@H](C)O1 [DOXORUBICIN] |  |  |  |  |  |  |  |  |  |  |  |  |  | Active |  |  |  | inhibition of growth at 100 µg/mL [3]: 70.2%; pIC50 (DNA topoisomerase 2-beta [1]): 4.90
5 | O=C1CCC(N2C(=O)c3c(Br)c(Br)c(Br)c(Br)c3C2=O)C(=O)O1 (stereo unspecified) | Active; Weak Inhibition Observed | Active; Weak Inhibition Observed | Active; Weak Inhibition Observed | Active; Weak Inhibition Observed | Active; Weak Inhibition Observed | Active; Weak Inhibition Observed | Active; Weak Inhibition Observed | Active; Weak Inhibition Observed | Active; Weak Inhibition Observed |  | Active; Weak Inhibition Observed | Active; Weak Inhibition Observed | Active; Weak Inhibition Observed |  | Active; Weak Inhibition Observed | Active; Weak Inhibition Observed | Active; Weak Inhibition Observed | 
6 | CC(=O)N1C(=O)c2c(Br)c(Br)c(Br)c(Br)c2C1=O | Active | Active | Active | Active | Active | Active | Active | Active | Active |  | Active | Active | Active |  | Active | Active | Active | 
7 | COc1cc([C@@H]2c3cc4c(cc3[C@@H](O[C@@H]3O[C@@H]5CO[C@@H](C)O[C@H]5[C@H](O)[C@H]3O)[C@H]3COC(=O)[C@H]23)OCO4)cc(OC)c1O |  |  |  |  |  |  |  |  |  |  |  |  |  | Active |  |  |  | 
8 | CC(=O)NC(=S)NN1C(=O)c2c(Br)c(Br)c(Br)c(Br)c2C1=O | Active | Active | Active | Active | Active | Active | Active | Active | Active |  | Active | Active | Active |  | Active | Active | Active | 
9 | CC(=O)n1c(-c2ccc(N3C(=O)c4c(Br)c(Br)c(Br)c(Br)c4C3=O)cc2)nc2ccccc21 | Active | Active | Active | Active | Active | Active | Active | Active | Active | Active | Active | Active | Active | Active | Active | Active | Active | pIC50 (Tubulin): 5.16
10 | O=C(O)[C@H](Cc1c[nH]c2ccccc12)N1C(=O)c2c(Br)c(Br)c(Br)c(Br)c2C1=O |  |  |  |  |  |  |  |  |  | Active; Weak Inhibition Observed |  |  |  | Active |  |  |  | inhibition of growth at 100 µg/mL [3]: 75.1%
11 | O=C1c2c(Br)c(Br)c(Br)c(Br)c2C(=O)N1c1ccc([Se][Se]c2ccc(N3C(=O)c4c(Br)c(Br)c(Br)c(Br)c4C3=O)cc2)cc1 | Active | Active | Active | Active | Active | Active | Active | Active | Active |  | Active | Active | Active |  | Active | Active | Active | 
